The entries come from a sample that favours hits as a whole.
ABCB6 inh MLPCN – inhibitors of human ABC transporter ABCB6; AID 602162; K562-ABCB6 porphyrin accumulation, flow cytometry, 1 h; active compounds read low; actives 0.19% (n = 360,000); Q9NP58; fluorescence ratio to DMSO, % at 10 µM;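 active = fluorescence ratio to DMSO below 75%, the collection mean minus 3 SD; inconclusive = too few cells collected in the well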;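 also: signal is porphyrin accumulated inside mitochondria; lower ratio means ABCB6 inhibition with less porphyrin fluorescence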
Target sequence (Q9NP58 whole entry, looked up): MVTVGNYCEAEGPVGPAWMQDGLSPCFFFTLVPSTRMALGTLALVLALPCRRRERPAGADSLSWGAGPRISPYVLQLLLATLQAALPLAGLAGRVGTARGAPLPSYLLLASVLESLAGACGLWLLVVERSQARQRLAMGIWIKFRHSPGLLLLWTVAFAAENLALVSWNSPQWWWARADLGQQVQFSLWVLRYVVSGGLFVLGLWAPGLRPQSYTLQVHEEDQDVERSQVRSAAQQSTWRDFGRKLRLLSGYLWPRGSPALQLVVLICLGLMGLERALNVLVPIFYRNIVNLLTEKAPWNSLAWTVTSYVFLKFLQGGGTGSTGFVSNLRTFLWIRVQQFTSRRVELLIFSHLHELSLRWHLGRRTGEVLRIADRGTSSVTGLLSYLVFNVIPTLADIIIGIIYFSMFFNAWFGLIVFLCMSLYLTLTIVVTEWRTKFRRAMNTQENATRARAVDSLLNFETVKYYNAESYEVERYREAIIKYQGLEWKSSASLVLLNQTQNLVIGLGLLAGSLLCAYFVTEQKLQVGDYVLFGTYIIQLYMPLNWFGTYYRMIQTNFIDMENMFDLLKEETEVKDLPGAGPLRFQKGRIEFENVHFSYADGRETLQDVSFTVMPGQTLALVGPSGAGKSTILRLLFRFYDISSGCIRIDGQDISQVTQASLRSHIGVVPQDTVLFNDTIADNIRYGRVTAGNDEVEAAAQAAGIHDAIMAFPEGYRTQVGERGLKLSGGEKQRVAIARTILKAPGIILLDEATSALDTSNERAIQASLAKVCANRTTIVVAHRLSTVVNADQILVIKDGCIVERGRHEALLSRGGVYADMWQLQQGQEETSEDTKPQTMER
Xi reactivation – activators of X-chromosome reactivation in mouse fibroblasts | XiGFP mouse fibroblasts, % GFP-positive cells imaging, 3 d; cells co-treated with 5-aza-dC sensitizer; scaled so ellipticine positive control = 100% | actives 0.055% (n = 360,000) | activation, % at 7.58 µM | AID 743238;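 active = mean normalized replicate activation at least 10% and every replicate at or above 10%; inconclusive = only one of the two criteria met; inactive = mean below 10% and not all replicates reach 10%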
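System: 68-5-11 XiGFP fibroblast line; Timing: 3 days compound exposure; Compound dosing: one concentration, pinned; Benchmarks: positive control ellipticine, 6 µM final; Buffer or medium: DMEM containing 5-aza-dC.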
Myeloid diff 2 – promotes myeloid progenitor differentiation | ER-HoxA9 myeloid progenitors, lysozyme-GFP differentiation, flow cytometry | calls only at 10 µM | actives 1% (n = 360,000) | AID 624256;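 active = normalized GFP-positive differentiation at or above the plate's own cutoff, the solvent-only control mean plus 3 SD; inconclusive = no clear call, values can overlap the other calls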;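 also: cells exposed to compound for four days before flow analysis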
Myeloid diff CP1 – compounds promoting myeloid differentiation. calls only. shares compounds with Myeloid diff 2. ER-HoxA9 myeloid progenitors, GFP/Mac1 double-positive flow. actives 2% (n = 2,300);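 active = share of green or green-and-red cells above 9 and 9% in run 1 or 4 and 3% in run 2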
GFP autofluor – compound fluorescence in myeloid differentiation counter-screen. ER-HoxA9 myeloid progenitors, no estrogen, GFP autofluorescence flow cytometry; vehicle wells 0%, positive control 100%. actives 7.4% (n = 2,300). shares compounds with Myeloid diff 2. fluorescence response, % (test concentration not listed);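 active = over 5% cells positive for green fluorescent reporter, or over 2% positive for both it and APC stain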
Large screens that a line does not name were inactive (follow-up assays come after a bar, where shown).

Cc1cccc(-c2ccc3[nH]c4c(c3c2)CCN2C[C@H]3[C@H](C)ON(C)[C@H]3C[C@@H]42)c1	none
N#C/C(=C\c1ccc(N2CCOCC2)c([N+](=O)[O-])c1)c1nc2ccccc2[nH]1	none
Cc1ccc2[nH]c(-c3ccccc3)cc(=O)c2c1	Myeloid diff 2 inconclusive
COc1cc(/C=C/C(=O)OC[C@H]2O[C@H](OC3(CO)OC(CO)C(O)C3O)[C@H](O)[C@@H](O)[C@@H]2O)ccc1O (stereo not given in full)	none | Myeloid diff CP1 inactive | GFP autofluor inactive
COc1ccc(-c2cn(CC[C@@H]3CC[C@@H](NC(=O)NC(C)C)[C@H](CO)O3)nn2)cc1	none (no result: ABCB6 inh MLPCN, Myeloid diff 2)
O=C(/C=C/c1ccco1)Nc1cccc(S(=O)(=O)N2CCOCC2)c1	none
O=C(c1ccc(S(=O)(=O)Cc2cc(F)ccc2F)c([N+](=O)[O-])c1)N1CCCC1	none
COc1cc(OC)c(NC(=O)[C@@H]2CCC(=O)N2C2OC(=O)c3c2ccc(OC)c3OC)cc1Cl (stereo not given in full)	none (no result: Xi reactivation)
CN(C)C(=O)c1cccc(-c2ccc3c(c2)[C@H]2[C@H](CCN2Cc2nccs2)[C@H](CO)N3)c1	none (no result: ABCB6 inh MLPCN, Myeloid diff 2)
COc1ccc(CCn2c(C)cc(C(=O)CN3C(=O)C(=O)N(Cc4ccco4)C3=O)c2C)cc1	Xi reactivation 34.3, Myeloid diff 2 active | Myeloid diff CP1 inactive | GFP autofluor inactive
COc1ccc(C2C(C#N)=C(C)NC3=C2C(=O)CC(C)(C)C3)cc1 (stereo not given)	none (no result: Xi reactivation)
C[C@@H]1CN([C@H](C)CO)C(=O)c2cc(NC(=O)CCC(F)(F)F)ccc2O[C@@H](C)CCCCO[C@@H]1CN(C)C	none (no result: ABCB6 inh MLPCN, Myeloid diff 2)
O=C(Cc1cccs1)Nc1ccc(-c2nnc(-c3ccccc3)o2)cc1	none (no result: Xi reactivation)
COc1ccc(OC)c(N(CC(=O)O)S(=O)(=O)c2ccc(OC)c(OC)c2)c1	Myeloid diff 2 active (no result: Xi reactivation) | Myeloid diff CP1 inactive | GFP autofluor inactive
O=C(C[C@H]1C=C[C@H](NC(=O)CN2CCOCC2)[C@H](CO)O1)NC1CCCCC1	none (no result: ABCB6 inh MLPCN, Myeloid diff 2)
C[C@@H]1CN(C)C(=O)c2cccc(N)c2O[C@@H]1CN(C)S(C)(=O)=O	none (no result: ABCB6 inh MLPCN, Myeloid diff 2)
CCNC(=O)Nc1ccc2c(c1)C(=O)N(C)[C@H]1CC[C@H](CC(=O)Nc3ccccc3)O[C@@H]1CO2	none (no result: ABCB6 inh MLPCN, Myeloid diff 2)
Cc1ccc(C(=O)O)cc1-c1ccc(/C=C2\SC(=O)N(CC(=O)Nc3ccccc3)C2=O)o1	none
O=C1C(=Cc2ccco2)CCCC1=Cc1ccco1	none | Myeloid diff CP1 inactive | GFP autofluor 18.9
O=C(NNC(=O)c1cccs1)c1ccccc1	none
CNC(=O)C[C@@H]1CC[C@@H]2[C@H](COc3ccc(NS(=O)(=O)c4ccccc4C)cc3C(=O)N2C)O1	none (no result: ABCB6 inh MLPCN, Myeloid diff 2)
C=CCOc1ccc(C2C(C(=O)c3ccco3)=C(O)C(=O)N2Cc2cccnc2)cc1 (stereo not given)	none (no result: Xi reactivation) | Myeloid diff CP1 inactive | GFP autofluor 13
COc1cc(/C=C/C(=O)OCC(=O)N2CCC(C)CC2)ccc1O	none
C[C@H]1CN([C@@H](C)CO)C(=O)Cc2cc(NC(=O)Nc3ccc(F)cc3)ccc2O[C@H]1CN(C)S(=O)(=O)c1ccc(Cl)cc1	none (no result: ABCB6 inh MLPCN, Myeloid diff 2)
Cc1cc(/C=C2\Cc3ccccc3C2=O)c(C)n1-c1ccccc1	Myeloid diff 2 active | Myeloid diff CP1 inactive | GFP autofluor 11
COc1ccc(NC(=O)CSc2ccc(C)cc2)cc1	none (no result: Xi reactivation)
Nc1cc(N)nc(SCc2ccccc2Cl)n1	none
CCN1C(=S)SC(=O)C1=C1C=C(C)N(CCO)C(C)=C1	none (no result: Xi reactivation) | Myeloid diff CP1 inactive | GFP autofluor inactive
CCN(C[C@H]1[C@@H](c2ccccc2)[C@H](CO)N1C(C)=O)C(=O)c1ccccn1	none (no result: ABCB6 inh MLPCN, Myeloid diff 2)
COC(=O)C[C@@H]1CC[C@H]2[C@H](COc3ccc(NC(=O)Nc4ccccc4C)cc3C(=O)N2C)O1	none (no result: ABCB6 inh MLPCN, Myeloid diff 2)
CC(/C=C/c1ccc(N(C)C)cc1)=N/N=C1/NC(=O)CC(C(=O)Nc2ccc(Cl)cc2)S1 (stereo not given)	Myeloid diff 2 active | Myeloid diff CP1 inactive | GFP autofluor inactive
O=C(CCc1ccccc1)N/N=C/c1cc(Br)ccc1O	none | Myeloid diff CP1 inactive | GFP autofluor inactive
CNC[C@H]1Oc2ccc(NS(C)(=O)=O)cc2CC(=O)N([C@@H](C)CO)C[C@@H]1C	none (no result: ABCB6 inh MLPCN, Myeloid diff 2)
COc1ccc(-c2cc(=O)c3cc(C)ccc3[nH]2)cc1	none
Cc1cccc(-c2nnc(-c3cccc(NC(=O)Cc4cccs4)c3)o2)c1	none (no result: Xi reactivation) | Myeloid diff CP1 inactive | GFP autofluor inactive
CC(C)CN(C(=O)CCC(=O)OCc1ccc(Cl)cc1Cl)c1c(N)n(CC(C)C)c(=O)[nH]c1=O	none
O=C(CN1CCCCCC1)Nc1ccccc1F	Myeloid diff 2 active (no result: Xi reactivation) | Myeloid diff CP1 inactive | GFP autofluor inactive
CCS(=O)(=O)N1CC2(CN(Cc3ccccc3OC)[C@H](CO)c3c2c2ccc(OC)cc2n3C)C1	none (no result: ABCB6 inh MLPCN, Myeloid diff 2)
CCC(C)[C@H](NC(=O)NCc1ccccc1Cl)C(=O)OC (stereo not given in full)	none (no result: Xi reactivation) | Myeloid diff CP1 inactive | GFP autofluor inactive
COc1ccc(N2CCN(Cc3nc4c(c(=O)n(C)c(=O)n4C)n3Cc3cccc(C)c3)CC2)cc1	none | Myeloid diff CP1 inactive | GFP autofluor inactive
CCOC(=O)CC1C(=O)NCCN1S(=O)(=O)c1ccc(Cl)cc1 (stereo not given)	Myeloid diff 2 active (no result: Xi reactivation) | Myeloid diff CP1 inactive | GFP autofluor inactive
COc1ccc(N2CCN(C(=O)c3ccc4c(c3)NC(=O)C(CSCc3ccccc3F)N4)CC2)cc1 (stereo not given)	none
COc1ccc(CNC(=O)C[C@@H]2C[C@@H]3c4cc(NC(=O)C5CCC5)ccc4O[C@@H]3[C@H](CO)O2)cc1	none (no result: ABCB6 inh MLPCN, Myeloid diff 2)
O=C(C[C@@H]1CC[C@@H]2[C@H](COC[C@@H](O)CN2Cc2cc(F)cc(F)c2)O1)NC1CCC1	none (no result: ABCB6 inh MLPCN, Myeloid diff 2)
C(=N\Nc1nc2ccccc2[nH]1)/c1ccc2c(c1)OCO2	none
CCOC(=O)N1CCN(S(=O)(=O)N2CCCC(C(=O)NCc3cc(OC)ccc3OC)C2)CC1 (stereo not given)	none
CC(=O)Nc1cccc(-c2ccnc3c2CC(C(=O)Nc2ccccc2)O3)c1 (stereo not given)	none
Cc1cc(C=C2C(=O)c3ccccc3C2=O)c(C)n1-c1ccccc1	none (no result: Xi reactivation)
C[C@@H]1CN([C@H](C)CO)C(=O)c2cc(NS(C)(=O)=O)ccc2O[C@@H](C)CCCCO[C@@H]1CN(C)S(=O)(=O)c1ccccc1	none (no result: ABCB6 inh MLPCN, Myeloid diff 2)
COc1cccc(-c2cn(CC[C@H]3CC[C@@H](NC(C)=O)[C@@H](CO)O3)nn2)c1	none (no result: ABCB6 inh MLPCN, Myeloid diff 2)
C[C@@H]1CCCCO[C@H](CN(C)S(=O)(=O)c2ccccc2)[C@@H](C)CN([C@H](C)CO)C(=O)c2cc(NC(=O)CCCCCC(=O)Nc3ccccc3N)ccc2O1	none (no result: ABCB6 inh MLPCN, Myeloid diff 2)
O=C(O)c1ccc(-c2ccc(/C=c3/sc4nc5ccccc5n4c3=O)o2)cc1Cl	none | Myeloid diff CP1 inactive | GFP autofluor inactive
Cc1cc(C(=O)COC(=O)c2ccc(NC(=O)CC#N)cc2)c(C)n1CCc1ccc(F)cc1	none | Myeloid diff CP1 inactive | GFP autofluor inactive
O=C(C[C@@H]1C=C[C@@H](NC(=O)Nc2ccccc2)[C@H](CO)O1)NCc1ccccn1	none (no result: ABCB6 inh MLPCN, Myeloid diff 2)

Assay outcomes from PubChem.
